# Experimental data taken from ChEMBL document CHEMBL1124186, “Synthesis and evaluation of tylosin-related macrolides modified at the aldehyde function: a new series of orally effective antibiotics” (1988).
# Tests used:
# [1] = system: Streptococcus pyogenes; assay: In vivo effective dose against experimental infections in rodent caused by Streptococcus pyogenes C203 when administered orally; type: functional; conditions: po
# [2] = system: Streptococcus pyogenes; assay: In vivo effective dose against experimental infections in rodent caused by Streptococcus pyogenes C203 when administered sc; type: functional
# [3] = system: Streptococcus pyogenes; assay: In vitro antimicrobial activity against Streptococcus pyogenes C203; type: functional
# [4] = system: Streptococcus pneumoniae; assay: In vitro antimicrobial activity against Streptococcus pneumoniae; type: functional
# [5] = system: Enterococcus faecium; assay: In vitro antimicrobial activity against Streptococcus faecium X66; type: functional, streptococcus fae-cium
# [6] = system: Streptococcus pyogenes; assay: Effective dose against Streptococcus pyogenes C203 when administered orally; type: functional; conditions: po
# Summary of the method: (§1)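 Mouse protection test: infected mice were dosed twice, at 1 and 5 h postinfection, either subcutaneously or orally. […] The result is expressed as ED50 in mg/kg × 2.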
# [7] = system: Staphylococcus epidermidis; assay: In vitro antimicrobial activity against Staphylococcus epidermidis EPI1; type: functional
# [8] = system: Haemophilus influenzae; assay: In vitro antimicrobial activity against Haemophilus influenzae.; type: functional
# [9] = system: Streptococcus pyogenes; assay: Antimicrobial activity against Streptococcus pyogenes C203; type: functional
# [10] = system: Streptococcus pyogenes; assay: Effective dose against Streptococcus pyogenes C203 when administered sc; type: functional; summary of the method: as §1
# [11] = system: Staphylococcus aureus; assay: In vitro antimicrobial activity against Staphylococcus aureus X1; type: functional
# [12] = system: Streptococcus; assay: In vitro antimicrobial activity against aerobic bacteria Streptococcus D 2041
# [13] = system: Streptococcus pyogenes; assay: In vivo pyogenes C203 when administered sc; type: functional
# [14] = system: Staphylococcus aureus; assay: In vitro antimicrobial activity against aerobic bacteria Staphylococcus aureus V135; type: functional
# [15] = system: Clostridium perfringens; assay: In vitro antimicrobial activity against anaerobic bacteria clostridium perfringens 81,; type: functional
# [16] = system: Prevotella melaninogenica; assay: In vitro antimicrobial activity against anaerobic bacteria bacteroides melaninogenicus 2736; type: functional
# [17] = system: Streptococcus pneumoniae; assay: In vivo effective dose against experimental infections in mice Streptococcus pneumoniae park when administered orally; type: functional; conditions: po
# [18] = system: Fusobacterium necrophorum; assay: In vitro antimicrobial activity against anaerobic bacteria usobacterium necrophorum 6054A; type: functional
# [19] = system: Staphylococcus aureus; assay: In vitro antimicrobial activity against aerobic bacteria Staphylococcus aureus 513E; type: functional
# [20] = system: Haemophilus influenzae; assay: In vitro antimicrobial activity against aerobic bacteria Haemophilus influenzae 76; type: functional
# [21] = system: Fusobacterium; assay: In vitro antimicrobial activity against anaerobic bacteria fusobacterium symbiosum 1470; type: functional
# [22] = system: Haemophilus parainfluenzae; assay: In vitro antimicrobial activity against aerobic bacteria Haemophilus parainfluenzae 9796; type: functional
# [23] = system: Streptococcus; assay: In vitro antimicrobial activity against aerobic bacteria Streptococcus B 5; type: functional
# [24] = system: Streptococcus; assay: In vitro antimicrobial activity against aerobic bacteria Streptococcus C 24
# [25] = system: Streptococcus sanguinis; assay: In vitro antimicrobial activity against aerobic bacteria Streptococcus sanguis MX132; type: functional
# [26] = system: Peptostreptococcus anaerobius; assay: In vitro antimicrobial activity against anaerobic bacteria peptostreptococcus anaerobius 1428,; type: functional
# [27] = system: Anaerococcus prevotii; assay: In vitro antimicrobial activity against anaerobic bacteria peptococcus prevoti 1281; type: functional
# [28] = system: Staphylococcus aureus; assay: In vitro antimicrobial activity against aerobic bacteria Staphylococcus aureus X400; type: functional
# [29] = system: Staphylococcus aureus; assay: In vivo effective dose against experimental infections in mice Staphylococcus aureus X1 when administered sc; type: functional
# [30] = system: Streptococcus pyogenes; assay: In vivo activity against experimental infections in rodent caused by Streptococcus pyogenes C203 when administered orally; type: functional; conditions: po
# [31] = system: Streptococcus pneumoniae; assay: In vivo effective dose against experimental infections in mice Streptococcus pneumoniae park when administered sc; type: functional
# [32] = system: Eikenella corrodens; assay: In vitro antimicrobial activity against anaerobic bacteria bacteroides corrodens 1874; type: functional
# [33] = system: Haemophilus influenzae; assay: In vitro antimicrobial activity against aerobic bacteria Haemophilus influenzae MX366,; type: functional
# [34] = system: Streptococcus; assay: In vitro antimicrobial activity against aerobic bacteria Streptococcus G Kruder
# [35] = system: Cutibacterium acnes; assay: In vitro antimicrobial activity against anaerobic bacteria propionibacterium acnes 79; type: functional
# [36] = system: Staphylococcus aureus; assay: In vitro antimicrobial activity against aerobic bacteria Staphylococcus aureus V140,; type: functional
# [37] = system: Staphylococcus aureus; assay: In vivo effective dose against experimental infections in mice Staphylococcus aureus X1 when administered orally; type: functional; conditions: po
# [38] = system: Phocaeicola vulgatus; assay: In vitro antimicrobial activity against anaerobic bacteria bacteroides vulgatus 1211; type: functional
# [39] = system: Staphylococcus epidermidis; assay: In vitro antimicrobial activity against aerobic bacteria Streptococcus epi 222; type: functional
# [40] = system: Bacteroides fragilis; assay: In vitro antimicrobial activity against anaerobic bacteria bacteroides fragilis 111; type: functional
# [41] = In vitro antimicrobial activity against anaerobic bacteria peptostreptococcus intermedius 1264; type: functional
# [42] = system: Haemophilus influenzae; assay: In vitro antimicrobial activity against aerobic bacteria Haemophilus influenzae 465; type: functional
# [43] = system: Staphylococcus epidermidis; assay: In vitro antimicrobial activity against aerobic bacteria Streptococcus epi 270; type: functional
# [44] = system: Staphylococcus aureus; assay: In vitro antimicrobial activity against aerobic bacteria Staphylococcus aureus V41; type: functional
# [45] = system: Streptococcus pyogenes; assay: Activity against Streptococcus pyogenes C203 when administered orally; type: functional; conditions: po; summary of the method: as §1
# [46] = system: Streptococcus; assay: In vitro antimicrobial activity against aerobic bacteria Streptococcus D 8043
# [47] = system: Bacteroides fragilis; assay: In vitro antimicrobial activity against anaerobic bacteria bacteroides fragilis 1936B,; type: functional
# [48] = system: Collinsella aerofaciens; assay: In vitro antimicrobial activity against anaerobic bacteria eubacterium aerofaciens 1235; type: functional
# [49] = system: Bacteroides thetaiotaomicron; assay: In vitro antimicrobial activity against anaerobic bacteria bacteroides thetaiotaomicron 1438; type: functional
# [50] = system: Prevotella melaninogenica; assay: In vitro antimicrobial activity against anaerobic bacteria bacteroides melaninogenicus 1856,; type: functional
# [51] = system: Bacteroides fragilis; assay: In vitro antimicrobial activity against anaerobic bacteria bacteroides fragilis 1877; type: functional
# [52] = system: Streptococcus viridans; assay: In vitro antimicrobial activity against aerobic bacteria Streptococcus viridans 9943; type: functional
# [53] = system: Streptococcus; assay: In vitro antimicrobial activity against aerobic bacteria Streptococcus D 9960
# [54] = system: Streptococcus pneumoniae; assay: In vitro antimicrobial activity against aerobic bacteria Streptococcus pneumoniae B1-438; type: functional, streptococcus pneum
# [55] = system: Streptococcus pyogenes; assay: Activity against Streptococcus pyogenes C203 when administered sc; type: functional; summary of the method: as §1
# [56] = system: Streptococcus; assay: In vitro antimicrobial activity against aerobic bacteria Streptococcus B 8
# [57] = system: Clostridium septicum; assay: In vitro antimicrobial activity against anaerobic bacteria clostridium septicum 1128; type: functional
# [58] = system: Peptoniphilus asaccharolyticus; assay: In vitro antimicrobial activity against anaerobic bacteria peptococcus asaccharolyticus 1302; type: functional
# [59] = system: Clostridioides difficile; assay: In vitro antimicrobial activity against anaerobic bacteria Clostridium difficile 2994; type: functional
# [60] = system: Chlamydia trachomatis; assay: In vitro antimicrobial activity against chlamydia trachomatis.; type: functional
# [61] = system: Streptococcus; assay: In vitro antimicrobial activity against aerobic bacteria Streptococcus C 24; type: functional
# [62] = system: Streptococcus; assay: In vitro antimicrobial activity against aerobic bacteria Streptococcus D 8043; type: functional
# [63] = system: Streptococcus; assay: In vitro antimicrobial activity against aerobic bacteria Streptococcus B 8; type: functional
# [64] = system: Streptococcus; assay: In vitro antimicrobial activity against aerobic bacteria Streptococcus D 2041; type: functional
# [65] = system: Peptostreptococcus anaerobius; assay: In vitro antimicrobial activity against anaerobic bacteria eubacterium peptostreptococcus anaerobius 1428,; type: functional
# [66] = system: Streptococcus; assay: In vitro antimicrobial activity against aerobic bacteria Streptococcus G Kruder; type: functional; conditions: Streptococcus; read-out: MIC
# [67] = system: Streptococcus; assay: In vitro antimicrobial activity against aerobic bacteria Streptococcus D 9960; type: functional
smiles,measurement,setting,value
CC[C@H]1OC(=O)C[C@@H](O)[C@H](C)[C@@H](O[C@@H]2O[C@H](C)[C@@H](O)[C@H](N(C)C)[C@H]2O)[C@@H](C)C[C@@H](C)C(=O)/C=C/C(C)=C/[C@@H]1CO,ED50,[1],121 mg/kg
same,ED50,[2],> 30 mg/kg
same,MIC,[3],4 µg/mL
same,MIC,[4],4 µg/mL
same,MIC,[5],4 µg/mL
same,ED50,[6],121 mg/kg
same,MIC,[7],2 µg/mL
same,MIC,[8],4 µg/mL
same,MIC,[9],4 µg/mL
same,ED50,[10],> 30 mg/kg
same,MIC,[11],4 µg/mL
CC[C@H]1OC(=O)C[C@@H](O)[C@H](C)[C@@H](O[C@@H]2O[C@H](C)[C@@H](O)[C@H](N(C)C)[C@H]2O)[C@@H](CC=O)C[C@@H](C)C(=O)/C=C/C(C)=C/[C@@H]1CO[C@@H]1O[C@H](C)[C@@H](O)[C@@H](OC)[C@H]1OC,MIC,[12],0.5 µg/mL
same,ED50,[13],1.4 mg/kg
same,MIC,[14],1 µg/mL
same,MIC,[15],0.25 µg/mL
same,MIC,[16],16 µg/mL
same,ED50,[17],> 100 mg/kg
same,MIC,[18],1 µg/mL
same,MIC,[19],1 µg/mL
same,MIC,[20],8 µg/mL
same,MIC,[21],2 µg/mL
same,MIC,[22],8 µg/mL
same,MIC,[23],0.5 µg/mL
same,MIC,[3],0.25 µg/mL
same,MIC,[4],0.25 µg/mL
same,MIC,[24],0.5 µg/mL
same,MIC,[25],0.5 µg/mL
same,MIC,[26],4 µg/mL
same,MIC,[5],4 µg/mL
same,MIC,[27],4 µg/mL
same,MIC,[28],1 µg/mL
same,ED50,[29],3.9 mg/kg
same,ED50,[30],84 mg/kg
same,ED50,[31],> 10 mg/kg
same,MIC,[32],8 µg/mL
same,MIC,[7],0.5 µg/mL
same,MIC,[8],4 µg/mL
same,MIC,[33],32 µg/mL
same,MIC,[34],0.25 µg/mL
same,MIC,[35],2 µg/mL
same,MIC,[36],1 µg/mL
same,ED50,[37],> 100 mg/kg
same,MIC,[38],8 µg/mL
same,MIC,[39],0.25 µg/mL
same,MIC,[40],8 µg/mL
same,MIC,[41],16 µg/mL
same,MIC,[42],16 µg/mL
same,MIC,[43],> 128 µg/mL
same,MIC,[44],1 µg/mL
same,MIC,[11],0.5 µg/mL
same,ED50,[45],0.8 mg/kg
same,MIC,[46],0.5 µg/mL
same,MIC,[47],8 µg/mL
same,MIC,[48],0.12 µg/mL
same,MIC,[49],2 µg/mL
same,MIC,[50],8 µg/mL
same,MIC,[51],8 µg/mL
same,MIC,[52],> 128 µg/mL
same,MIC,[53],1 µg/mL
same,MIC,[54],> 128 µg/mL
same,ED50,[55],0.25 mg/kg
same,MIC,[56],0.5 µg/mL
same,MIC,[57],2 µg/mL
same,MIC,[58],8 µg/mL
same,MIC,[59],0.25 µg/mL
same,MIC,[60],0.5 µg/mL
CC[C@H]1OC(=O)C[C@@H](O)[C@H](C)[C@@H](O[C@@H]2O[C@H](C)[C@@H](O)[C@H](N(C)C)[C@H]2O)[C@@H](CC=O)C[C@@H](C)C(=O)/C=C/C(C)=C/[C@@H]1CO,ED50,[1],102 mg/kg
same,MIC,[14],1 µg/mL
same,MIC,[15],< 0.5 µg/mL
same,MIC,[16],8 µg/mL
same,MIC,[18],< 0.5 µg/mL
same,MIC,[61],0.5 µg/mL
same,MIC,[19],1 µg/mL
same,MIC,[20],2 µg/mL
same,MIC,[21],< 0.005 µg/mL
same,MIC,[22],4 µg/mL
same,MIC,[62],0.5 µg/mL
same,MIC,[23],1 µg/mL
same,ED50,[2],3.9 mg/kg
same,MIC,[3],0.25 µg/mL
same,MIC,[4],0.25 µg/mL
same,MIC,[63],0.5 µg/mL
same,MIC,[25],0.25 µg/mL
same,MIC,[5],1 µg/mL
same,MIC,[27],16 µg/mL
same,ED50,[6],3.3 mg/kg
same,MIC,[64],0.5 µg/mL
same,MIC,[28],2 µg/mL
same,MIC,[32],32 µg/mL
same,MIC,[7],1 µg/mL
same,MIC,[8],2 µg/mL
same,MIC,[9],0.25 µg/mL
same,MIC,[65],32 µg/mL
same,MIC,[33],2 µg/mL
same,MIC,[66],0.25 µg/mL
same,MIC,[35],8 µg/mL
same,MIC,[36],1 µg/mL
same,MIC,[38],32 µg/mL
same,MIC,[67],1 µg/mL
same,MIC,[39],0.25 µg/mL
same,MIC,[40],32 µg/mL
same,MIC,[41],1 µg/mL
same,MIC,[42],4 µg/mL
same,MIC,[43],> 128 µg/mL
same,ED50,[10],97 mg/kg
same,MIC,[44],2 µg/mL
same,MIC,[11],1 µg/mL
same,MIC,[47],32 µg/mL
same,MIC,[48],< 0.5 µg/mL
same,MIC,[49],128 µg/mL
same,MIC,[50],8 µg/mL
same,MIC,[51],64 µg/mL
same,MIC,[52],> 128 µg/mL
same,MIC,[54],> 128 µg/mL
same,MIC,[57],4 µg/mL
same,MIC,[58],2 µg/mL
same,MIC,[59],4 µg/mL
same,MIC,[60],0.5 µg/mL
